Hits are enriched below; roughly 2.6% of the tested compounds scored in any of these assays.
FGF22 binding: binders of human FGF22 protein, primary screen, FGF22 synaptogenesis inhibitor project, biophysical, thermal shift, single point | AID 651658, 2012 | recombinant FGF22 thermal shift, SYPRO orange fluorescence; percent of sucrose octasulfate shift, DMSO zero | actives 1.5% (n = 340,000) | activity (Tm shift, normalised), % at 9.99 µM | Fibroblast growth factor 22 (Homo sapiens), Q9HCT0;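 active = mean Tm shift, scaled 0 neutral to 100 positive control, at about 1.3% or above, every replicate too, limit read from the data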
Target sequence (Q9HCT0 whole entry, looked up): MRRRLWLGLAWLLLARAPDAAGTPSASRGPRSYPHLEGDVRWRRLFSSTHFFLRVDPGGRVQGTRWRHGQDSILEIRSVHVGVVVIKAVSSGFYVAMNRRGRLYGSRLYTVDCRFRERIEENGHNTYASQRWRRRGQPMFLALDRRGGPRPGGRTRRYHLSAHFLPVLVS
SIRT5 inh: SIRT5 desuccinylase inhibitors, primary screen, biochemical, fluorescence imaging, single point, set 5; inhibition, % at 15 µM; Purified SirT5, succinyl-peptide AMC, trypsin-coupled fluorescence; NAD-dependent protein deacylase sirtuin-5, mitochondrial (Homo sapiens), Q9NXA8; actives 1.1% (n = 330,000); in the data active = inhibition above about 15%
NSD2 inh: NSD2 histone methyltransferase inhibitors, primary screen, biochemical, AlphaScreen, single concentration, set 2; inhibition, % at 12.5 µM; Histone-lysine N-methyltransferase NSD2 (Homo sapiens), O96028; NSD2 peptide methylation, 120 min; actives 0.54% (n = 310,000); AID 743445, 2014; in the data active = inhibition above about 50%
Casp6 inh: human caspase-6 inhibitors, primary screen, biochemical, VEID-R110 fluorescence, single point, set 2 | P55212 | purified caspase-6, Z-VEID-R110 cleavage fluorescence | inhibition, % at 12.5 µM | actives 0.53% (n = 350,000) | AID 686996, 2013;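 active = mean inhibition across replicates at least about 35%, with every replicate also reaching that limit, limit read from the data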;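 note: 0% = median of neutral control wells and 100% = no fluorescence left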
UCH37 inh: inhibitors of human UCH37 deubiquitinase, primary screen, biochemical, Ub-AMC cleavage, fluorescence; inhibition, % (no concentration beside the values); actives 0.33% (n = 330,000); purified proteasome/UCH37; Ubiquitin carboxyl-terminal hydrolase isozyme L5 (Homo sapiens), Q9Y5K5;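 active = mean inhibition over replicate wells above about 20%, limit read from the data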;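 note: 0% = compound-free wells with enzyme and 100% = wells lacking proteasome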
Target sequence (Q9Y5K5 whole entry, looked up): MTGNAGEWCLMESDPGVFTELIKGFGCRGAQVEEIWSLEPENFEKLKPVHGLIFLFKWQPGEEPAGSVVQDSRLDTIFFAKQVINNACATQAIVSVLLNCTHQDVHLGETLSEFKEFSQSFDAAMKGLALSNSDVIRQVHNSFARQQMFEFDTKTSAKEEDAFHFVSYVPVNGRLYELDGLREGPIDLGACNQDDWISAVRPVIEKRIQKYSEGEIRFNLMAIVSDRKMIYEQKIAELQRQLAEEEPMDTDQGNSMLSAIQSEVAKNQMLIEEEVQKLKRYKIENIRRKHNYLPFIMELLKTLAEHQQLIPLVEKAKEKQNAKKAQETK
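Assay system: Proteasome-bound UCH37. Buffer or medium: pH 7.4 Tris-HCl (50 mM) with ovalbumin, ATP-MgCl2, DTT. Incubation: 30 min preincubation with enzyme, 25 min cleavage at room temperature. Measured by: fluorescence, ex 355 nm, em 460 nm. Read-out basis: percent inhibition. Control set: wells without proteasome as full block, compound-free enzyme plus substrate as uninhibited.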
Active calls of the source: *; nt = no result shown; ! = a repeat was not active.

SMILES	FGF22 binding	SIRT5 inh	NSD2 inh	Casp6 inh	UCH37 inh
CC(C)(C)c1ccc(C(=O)N2CCCCCC2=O)cc1	nt	nt	-2.9	nt	0.0
CS(=O)(=O)Nc1ccc2c(c1)[C@@H]1C[C@@H](CC(=O)NCc3ccc(-c4ccccc4)cc3)O[C@@H](CO)[C@@H]1O2	-0.7	nt	nt	nt	nt
O=C(/C=C/c1ccco1)Nc1sc2c(c1C(=O)O)CCC2	0.0	10.9	10.8	60.7*	13.6
COc1ccc(S(=O)(=O)N(C)C[C@H]2OCCCC[C@@H](C)Oc3ccc(NS(=O)(=O)c4ccc(Cl)cc4)cc3C(=O)N([C@@H](C)CO)C[C@H]2C)cc1	-0.4	16.2*	nt	-0.1	nt
CN(CC(=O)O)S(=O)(=O)c1ccc2c(c1)n(C)c(=O)c(=O)n2C	44.0*	1.3	0.9	-2.9	3.8
NC1=C(Cl)C(=O)c2ccccc2C1=O	0.5	-2.9	nt	96.7*	nt
Cc1ccc(S(=O)(=O)Nc2ccc3c(c2)C(=O)N([C@@H](C)CO)C[C@@H](C)[C@@H](CN(C)C(=O)c2ccccc2)OCCCC[C@@H](C)O3)cc1	nt	3.4	nt	0.3	nt
COC(=O)CC1=C(C)C(=O)CC2C(C)(C)CCCC12C (stereo not drawn)	0.0	18.1*	nt	1.6	1.2
O=C(OC1CCOC1=O)c1cc(Cl)ccc1[N+](=O)[O-] (stereo not drawn)	0.3	97.9*	25.5	-1.3	nt
CC(C)NC(=O)N1C[C@@H]2[C@H](c3ccccc31)[C@H](CO)N2C(=O)Nc1ccc(F)cc1	-0.2	6.0	nt	0.7	nt
Cc1ccc2nc(NC(=O)c3ccc(N4C(=O)CCC4=O)cc3)sc2c1	43.3*	-2.6	5.2	-0.9	-0.9
Oc1ccc(-c2c(-c3ccsc3)sc3ccccc23)cc1	0.0	nt	nt	-0.9	0.0
COc1ccc(S(=O)(=O)N(C)C[C@@H]2OCc3ccccc3-c3c(n(C)c4ccccc34)C(=O)N([C@H](C)CO)C[C@H]2C)cc1	-0.1	15.9*	nt	-3.0	nt
c1ccc(Nc2cccc3c(Nc4ccccc4)cccc23)cc1	0.0	-7.6	18.9	1.8	-229.1
Cn1ccc(/C=N/N=C2/NC(=O)CS2)n1	-0.1	2.1	-3.3	0.1	nt
CCOc1ccc(CN2CCN(CCCn3cccn3)CC2CCO)cc1 (stereo not drawn)	-0.2	-1.4	38.3	-3.8	1.7
CN1CCN(C(=O)C[C@H]2CC[C@H]3[C@@H](COC[C@H](O)CN3C(=O)C3CCOCC3)O2)CC1	0.3	0.6	nt	2.5	nt
COc1ccc(NC(=O)CCCC(=O)O)cc1Cl	43.3*	-3.3	-11.3	-5.7	0.3
Cc1cc2nc(CN(C)Cc3c(C(=O)N(C)C)nc4ccc(Cl)cn34)[nH]c2cc1C	43.2*	-1.3	-0.3	-2.7	0.1
COc1cc(C=NN(C)c2ccccc2)ccc1O	nt	nt	nt	nt	5.8
CC(=O)c1ccccc1NS(=O)(=O)c1cccc2nsnc12	nt	-2.4	1.5	56.0*	3.3
O=C(C[C@H]1C/C=C\CC[C@H](Cc2ccc(F)cc2)C(=O)O[C@@H](c2ccccc2)CNC1=O)N[C@@H](CO)Cc1ccccc1	44.1*	-1.6	nt	-0.1	4.1
NC1=NN=C(c2ccc3c(c2)OCCO3)CS1	0.2	15.1*	4.1	0.9	4.7
CC(C)CC#Cc1ccc2c(c1)O[C@H](CN(C)Cc1ccc3c(c1)OCO3)[C@H](C)CN([C@H](C)CO)S2(=O)=O	nt	14.2*	nt	3.2	nt
Cc1noc(C)c1S(=O)(=O)Nc1ccc2c(c1)C(=O)N([C@H](C)CO)C[C@@H](C)[C@@H](CN(C)Cc1ccc(C(=O)O)cc1)OCCCC[C@H](C)O2	1.3*	-4.2	nt	-1.1	nt
SMILES	FGF22 binding	SIRT5 inh	NSD2 inh	Casp6 inh	UCH37 inh
COc1ccccc1CN1[C@H](CO)[C@H](c2ccccc2)C12CN(C(C)=O)C2	-0.2	16.5*	nt	0.9	nt
COc1ccc([C@H]2CC(=O)C[C@@H](CCn3cc(-c4cccnc4)nn3)O2)cc1	0.1	33.3*	nt	-40.1	nt
COc1ccc(N2C(=O)C(CC(=O)Nc3ccccc3)N(CCc3ccc(OC)c(OC)c3)C2=O)cc1 (stereo not drawn)	44.2*	-1.6	2.5	-1.6	0.0
CCn1cc(C(=O)OC)c(=O)c2cc(S(=O)(=O)N(C)C3CCCCC3)ccc21	0.1	27.3*	0.7	3.5	9.1
O=C(CSc1nnc(-c2ccncc2)n1-c1ccccc1Cl)Nc1ccc(C(=O)O)cc1	0.3	nt	-2.5	1.1	1.2
C[C@@H]1CN([C@@H](C)CO)C(=O)CCCn2nncc2CO[C@H]1CN(C)S(=O)(=O)c1ccc(F)cc1	0.2	-2.1	nt	-2.0	nt
Cc1ccc(S(=O)(=O)Oc2ccccc2-c2ccccc2)cc1	43.2*	nt	-3.6	-0.5	2.8
COc1ccc(C(=O)Nc2cc(Cl)ccc2N2CCOCC2)cc1S(=O)(=O)N1CCOCC1	0.4	-1.0	0.6	1.3	-4.4
CO[C@@H]1CN(C)C(=O)c2ccc(NS(C)(=O)=O)cc2OC[C@H](C)N(Cc2nccs2)C[C@@H]1C	-0.2	-0.6	nt	-7.3	nt
Cc1ccc(S(=O)(=O)N(C)C[C@H]2Oc3ccc(NC(=O)Cn4cnnn4)cc3CC(=O)N([C@@H](C)CO)C[C@H]2C)cc1	0.2	34.4*	nt	0.3	nt
O=C(NCCN1CCCC1)[C@@H]1N[C@@H]2c3ccc(C4=CCCCC4)c(=O)n3C[C@@H]2[C@H]1CO	-0.1	-15.4	nt	-0.9	nt
Cc1ccc(NC(=O)CO/N=C(\N)c2ccccc2)cc1C	43.2*	nt	-0.7	-1.5	3.9
CCOC(=O)c1[nH]c(C)c(C(=O)OCC)c1C	0.4	nt	nt	1.1	5.6
Cc1ccc(S(=O)(=O)Nc2ccc3c(c2)C(=O)N([C@H](C)CO)C[C@@H](C)[C@@H](CN(C)CC2CCCCC2)OCCCC[C@H](C)O3)cc1	0.0	17.5*	nt	0.8	nt
O=C(N1CCOCC1)C1(c2ccc(Cl)cc2)CCCC1	nt	nt	-4.3	nt	1.8
